Reference: ChEMBL document CHEMBL3525967, “In vitro glucuronidation of the antibacterial triclocarban and its oxidative metabolites” (Drug Metab Dispos, 2012)

Tests used:
[1] = Drug metabolism in human kidney microsomes assessed as N'-glucuronide-triclocarban formation incubated for 5 mins prior to UDPGA addition measured after 5 to 30 mins by LC-UV analysis; assay type: ADME
Method in brief: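 Pooled human kidney or liver microsomes (liver: 25 mixed-gender donors), 5 µg protein, in 200 µL 100 mM potassium phosphate pH 7.4. Alamethicin pre-treated on ice 15 min. Final 10 µM TCC (2% DMSO), with 10 mM MgCl2 and 10 mM saccharolactone, preincubated 5 min at 37 °C. Started with UDPGA (20 mM stock). Sampled at 5, 10, 15 and 30 min into ACN containing 1 µM DCC internal standard.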

[2] = target: T1, UDP-glucuronosyltransferase 1A9 (Homo sapiens, UniProt O60656); assay: Drug metabolism assessed as human UGT1A9-mediated N'-glucuronide-triclocarban formation expressed in baculovirus infected insect sf9 cells incubated for 5 mins prior to UDPGA addition measured after 5 to 30 mins by LC-UV analysis; assay type: ADME
T1 sequence (O60656 whole entry): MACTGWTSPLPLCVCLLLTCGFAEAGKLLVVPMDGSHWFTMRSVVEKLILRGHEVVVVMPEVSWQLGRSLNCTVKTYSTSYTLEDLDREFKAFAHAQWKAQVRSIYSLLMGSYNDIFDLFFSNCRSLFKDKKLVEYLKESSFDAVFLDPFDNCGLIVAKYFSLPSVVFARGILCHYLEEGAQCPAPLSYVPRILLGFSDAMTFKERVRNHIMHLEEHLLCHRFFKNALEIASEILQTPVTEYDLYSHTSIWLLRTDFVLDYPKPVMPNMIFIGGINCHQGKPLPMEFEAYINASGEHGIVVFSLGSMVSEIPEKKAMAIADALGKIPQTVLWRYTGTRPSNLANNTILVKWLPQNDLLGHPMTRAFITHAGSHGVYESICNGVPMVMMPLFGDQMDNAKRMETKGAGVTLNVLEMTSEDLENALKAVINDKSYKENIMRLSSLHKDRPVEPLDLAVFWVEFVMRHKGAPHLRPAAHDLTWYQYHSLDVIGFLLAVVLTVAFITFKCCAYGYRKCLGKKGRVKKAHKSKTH
Method in brief: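 Microsomes or UGT Supersomes (5 µg protein) were held 15 min on ice with alamethicin in 100 mM potassium phosphate pH 7.4. TCC was added at 10 µM (2% DMSO) with 10 mM MgCl2 and 10 mM saccharolactone, pre-warmed 5 min at 37 °C, then started with UDPGA. Samples at 5, 10, 15 and 30 min were quenched in ACN. Product was read by LC-UV at 265 nm; rate came from regression over time, three incubations.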

O=C(Nc1ccc(Cl)cc1)Nc1ccc(Cl)c(Cl)c1 [TRICLOCARBAN]
Drug metabolism [1]: metabolite_not_detected
Drug metabolism [2]: metabolite_not_detected
